# In ChEMBL document CHEMBL4261490, “Exploring the links between peptoid antibacterial activity and toxicity” (Medchemcomm, 2017):
# Square brackets hold non-standard residues; d marks the D form. Peptide text beside a SMILES is read from it. Gly(N-2-aminoethyl) = NCCNCC(=O)O; Nspe = C[C@H](NCC(=O)O)c1ccccc1; Nphe = O=C(O)CNCc1ccccc1; Nlys = NCCCCNCC(=O)O
# What was measured:
# [1] = Selectivity index, ratio of ED50 for human HaCaT cells to MIC for Staphylococcus epidermidis clinical isolate; assay type: toxicity; conditions: read-out: Selectivity Index
# Escherichia coli = experiment: Antibacterial activity against Escherichia coli K-12 W3110 ATCC 27325 incubated for 16 hrs under shaking condition; assay type: functional; conditions: K-12 substr. W3110 ATCC 27325, 16 h
# In short: (§1)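 Broth microdilution (Andrews method) in Iso-sensitest broth. Overnight cultures are adjusted to A650 0.07 (0.5 McFarland) and diluted ten-fold. Compounds come from 5 mM DMSO stocks, 2-fold serially diluted, final 2–100 μM in a 1:1 inoculum:compound mix. Incubation is 37 °C for 16 h with shaking. MIC is the lowest concentration giving complete growth inhibition, read by absorbance; triplicate.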
# [2] = Selectivity index, ratio of ED50 for human HaCaT cells to MIC for Staphylococcus aureus 3R7089 strain Oxford/ATCC 9144; assay type: toxicity; conditions: read-out: Selectivity Index
# [3] = Cytotoxicity against human HaCaT cells assessed as reduction in cell viability pretreated for 1 hr followed by DMEM addition measured after 24 hrs by alamar blue assay; assay type: cell-based; conditions: read-out: ED50
# In short: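 HaCaT keratinocytes are grown in DMEM high glucose with 10% FBS and 1% P/S and seeded at 2x10^4 cells/well 24 h before treatment. Compound dilution series run 2–100 µM (5 mM DMSO stocks) in 50 µL for 1 h, then medium is added for 24 h at 37 °C, 5% CO2. alamarBlue is read after 1 h (Ex 540/Em 620). Triplicate, ≥2 occasions; ED50 from dose-response; amphotericin B positive control.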
# [4] = Selectivity index, ratio of ED50 for human HepG2 cells to MIC for Staphylococcus aureus 3R7089 strain Oxford/ATCC 9144; assay type: toxicity; conditions: read-out: Selectivity Index
# [5] = Selectivity index, ratio of ED50 for human HaCaT cells to MIC for Escherichia coli K-12 W3110 ATCC 27325; assay type: toxicity; conditions: read-out: Selectivity Index
# [6] = Selectivity index, ratio of ED50 for human HepG2 cells to MIC for Escherichia coli K-12 W3110 ATCC 27325; assay type: toxicity; conditions: read-out: Selectivity Index
# [7] = Selectivity index, ratio of ED50 for human HepG2 cells to MIC for Staphylococcus epidermidis clinical isolate; assay type: toxicity; conditions: read-out: Selectivity Index
# Pseudomonas aeruginosa = experiment: Antibacterial activity against Pseudomonas aeruginosa PAO1 ATCC 15692 incubated for 16 hrs under shaking condition; assay type: functional; conditions: PAO1 ATCC 15692, 16 h; in short: as §1
# [8] = Cytotoxicity against human HepG2 cells assessed as reduction in cell viability pretreated for 1 hr followed by DMEM addition measured after 24 hrs by alamar blue assay; assay type: cell-based; conditions: read-out: ED50
# In short: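 HepG2 cells are kept in DMEM high glucose with 10% heat-inactivated FBS and 1% P/S at 37 °C, 5% CO2, and seeded at 2x10^4 cells/well one day ahead. They are exposed to compounds (100 to 3 µM, from 5 mM DMSO stocks) in 50 µL for 1 h. Medium is then added and cells incubated 24 h. alamarBlue is read after 2 h (Ex 560/Em 600). Triplicate on ≥2 occasions; ED50 from dose-response; DMSO negative control.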
# [9] = system: Staphylococcus epidermidis; experiment: Antibacterial activity against Staphylococcus epidermidis clinical isolate incubated for 16 hrs under shaking condition; assay type: functional; in short: as §1
# Staphylococcus aureus = experiment: Antibacterial activity against Staphylococcus aureus 3R7089 strain Oxford/ATCC 9144 incubated for 16 hrs under shaking condition; assay type: functional; conditions: 3R7089 strain Oxford/ATCC 9144, 16 h; in short: as §1
# [10] = Selectivity index, ratio of ED50 for human HaCaT cells to MIC for Pseudomonas aeruginosa PAO1 ATCC 15692; assay type: toxicity; conditions: read-out: Selectivity Index
# [11] = Hemolytic activity against human erythrocytes measured after 1 hr; assay type: ADME, cell-based, Erythrocyte; conditions: read-out: HD50
# [12] = Cytotoxicity against mouse NIH/3T3 cells by MTS assay; assay type: cell-based, NIH3T3; conditions: read-out: ID50 (the source's name)
# [13] = Selectivity index, ratio of ED50 for human HepG2 cells to MIC for Pseudomonas aeruginosa PAO1 ATCC 15692; assay type: toxicity; conditions: read-out: Selectivity Index
SMILES,selectivity ratio [1],MIC (Escherichia coli),selectivity ratio [2],CC50 at 24 h [3],selectivity ratio [4],selectivity ratio [5],selectivity ratio [6],selectivity ratio [7],MIC (Pseudomonas aeruginosa),CC50 at 24 h [8],MIC [9],MIC (Staphylococcus aureus),selectivity ratio [10],HC50 at 1 h [11],CC50 [12],selectivity ratio [13]
"CC(c1ccccc1)N(CC(=O)N(CCCCN)CC(=O)N(CC(=O)N(CC(=O)N(CCCCN)CC(=O)N(CC(=O)N(CC(N)=O)[C@@H](C)c1ccccc1)[C@@H](C)c1ccccc1)Cc1ccc(F)cc1)Cc1ccc(F)cc1)C(=O)CN(C(=O)CN(CCCCN)C(=O)CN(Cc1ccc(F)cc1)C(=O)CN(Cc1ccc(F)cc1)C(=O)CNCCCCN)[C@@H](C)c1ccccc1 (single isomer, unassigned)",100,6 µM,50,> 100 µM,28,13,9,55,50 µM,55 µM,1 µM,2 µM,2,–,–,–
C[C@@H](c1ccccc1)N(CC(N)=O)C(=O)CN(C(=O)CN(CCCCN)C(=O)CN(C(=O)CN(C(=O)CN(CCCCN)C(=O)CN(C(=O)CN(C(=O)CN(CCCCN)C(=O)CN(C(=O)CN(C(=O)CNCCCCN)[C@@H](C)c1ccccc1)[C@@H](C)c1ccccc1)[C@@H](C)c1ccccc1)[C@@H](C)c1ccccc1)[C@@H](C)c1ccccc1)[C@@H](C)c1ccccc1)[C@@H](C)c1ccccc1 (H-[Nlys][Nspe][Nspe][Nlys][Nspe][Nspe][Nlys][Nspe][Nspe][Nlys][Nspe][Nspe]-NH2),–,–,10,–,15,–,–,–,–,–,–,–,–,100 µM,5.1 µM,–
NCCCCNCC(=O)N(CC(=O)N(CC(=O)N(CCCCN)CC(=O)N(CC(=O)N(CC(N)=O)Cc1ccccc1)Cc1ccccc1)Cc1ccccc1)Cc1ccccc1 (H-[Nlys][Nphe][Nphe][Nlys][Nphe][Nphe]-NH2),1,> 100 µM,1,> 100 µM,1,1,1,1,> 100 µM,> 100 µM,> 100 µM,> 100 µM,1,–,–,1
NCCNCC(=O)N(CC(=O)N(CC(=O)N(CCN)CC(=O)N(CC(=O)N(CC(N)=O)Cc1ccccc1)Cc1ccccc1)Cc1ccccc1)Cc1ccccc1 (H-[Gly(N-2-aminoethyl)][Nphe][Nphe][Gly(N-2-aminoethyl)][Nphe][Nphe]-NH2),1,> 100 µM,1,> 100 µM,1,1,1,1,> 100 µM,> 100 µM,> 100 µM,> 100 µM,1,–,–,1
"CCCCCNCC(=O)N(CC(=O)N(CC(=O)N(CCCCC)CC(=O)N(CC(=O)N(CC(=O)N(CCCCN)CC(=O)N(CC(=O)N(CC(=O)N(CCCCN)CC(=O)N(CC(=O)N(CC(N)=O)[C@@H](C)c1ccccc1)[C@@H](C)c1ccccc1)C(C)c1ccccc1)[C@@H](C)c1ccccc1)C(C)c1ccccc1)[C@@H](C)c1ccccc1)C(C)c1ccccc1)[C@@H](C)c1ccccc1 (single isomer, unassigned)",20,> 100 µM,10,20 µM,9,–,–,18,> 100 µM,18 µM,1 µM,2 µM,–,–,–,–
C[C@@H](c1ccccc1)N(CC(N)=O)C(=O)CN(C(=O)CN(CCN)C(=O)CN(C(=O)CN(C(=O)CNCCN)[C@@H](C)c1ccccc1)[C@@H](C)c1ccccc1)[C@@H](C)c1ccccc1,1,> 100 µM,1,> 100 µM,1,1,1,1,> 100 µM,> 100 µM,> 100 µM,> 100 µM,1,–,–,1
N=C(N)NCCCCNCC(=O)N(CC(=O)N(CC(=O)N(CCCCNC(=N)N)CC(=O)N(CC(=O)N(CC(=O)N(CCCCNC(=N)N)CC(=O)N(CC(=O)N(CC(=O)N(CCCCNC(=N)N)CC(=O)N(CC(=O)N(CC(N)=O)Cc1cccc(F)c1)Cc1cccc(F)c1)Cc1cccc(F)c1)Cc1cccc(F)c1)Cc1cccc(F)c1)Cc1cccc(F)c1)Cc1cccc(F)c1)Cc1cccc(F)c1,14,13 µM,14,28 µM,11,2,2,11,13 µM,21 µM,2 µM,2 µM,2,–,–,2
